# pKi: −log10 of the molar value. Where a SMILES comes first, the peptide text is derived from it. [ ]: non-standard residue; d: D form. The star is where a group is joined. dArg(NO2) = N=C(NCCC[C@@H](N)C(=O)O)N[N+](=O)[O-]; Arg(NO2) = N=C(NCCC[C@H](N)C(=O)O)N[N+](=O)[O-]; OBn = c1ccc(CO*)cc1
# Tests used:
# [1] = Selectivity for nNOS and eNOS, ratio of Ki
# [2] = Selectivity for iNOS and eNOS binding, ratio of Ki
# [3] = target: Nitric oxide sythases; iNOS & nNOS (Homo sapiens) (UniProt P29475+P35228); test: Selectivity for nNOS and iNOS, ratio of Ki; format: protein assay
# Nitric oxide sythases; iNOS & nNOS (Homo sapiens), sequence (P29475 whole entry, looked up, canonical isoform): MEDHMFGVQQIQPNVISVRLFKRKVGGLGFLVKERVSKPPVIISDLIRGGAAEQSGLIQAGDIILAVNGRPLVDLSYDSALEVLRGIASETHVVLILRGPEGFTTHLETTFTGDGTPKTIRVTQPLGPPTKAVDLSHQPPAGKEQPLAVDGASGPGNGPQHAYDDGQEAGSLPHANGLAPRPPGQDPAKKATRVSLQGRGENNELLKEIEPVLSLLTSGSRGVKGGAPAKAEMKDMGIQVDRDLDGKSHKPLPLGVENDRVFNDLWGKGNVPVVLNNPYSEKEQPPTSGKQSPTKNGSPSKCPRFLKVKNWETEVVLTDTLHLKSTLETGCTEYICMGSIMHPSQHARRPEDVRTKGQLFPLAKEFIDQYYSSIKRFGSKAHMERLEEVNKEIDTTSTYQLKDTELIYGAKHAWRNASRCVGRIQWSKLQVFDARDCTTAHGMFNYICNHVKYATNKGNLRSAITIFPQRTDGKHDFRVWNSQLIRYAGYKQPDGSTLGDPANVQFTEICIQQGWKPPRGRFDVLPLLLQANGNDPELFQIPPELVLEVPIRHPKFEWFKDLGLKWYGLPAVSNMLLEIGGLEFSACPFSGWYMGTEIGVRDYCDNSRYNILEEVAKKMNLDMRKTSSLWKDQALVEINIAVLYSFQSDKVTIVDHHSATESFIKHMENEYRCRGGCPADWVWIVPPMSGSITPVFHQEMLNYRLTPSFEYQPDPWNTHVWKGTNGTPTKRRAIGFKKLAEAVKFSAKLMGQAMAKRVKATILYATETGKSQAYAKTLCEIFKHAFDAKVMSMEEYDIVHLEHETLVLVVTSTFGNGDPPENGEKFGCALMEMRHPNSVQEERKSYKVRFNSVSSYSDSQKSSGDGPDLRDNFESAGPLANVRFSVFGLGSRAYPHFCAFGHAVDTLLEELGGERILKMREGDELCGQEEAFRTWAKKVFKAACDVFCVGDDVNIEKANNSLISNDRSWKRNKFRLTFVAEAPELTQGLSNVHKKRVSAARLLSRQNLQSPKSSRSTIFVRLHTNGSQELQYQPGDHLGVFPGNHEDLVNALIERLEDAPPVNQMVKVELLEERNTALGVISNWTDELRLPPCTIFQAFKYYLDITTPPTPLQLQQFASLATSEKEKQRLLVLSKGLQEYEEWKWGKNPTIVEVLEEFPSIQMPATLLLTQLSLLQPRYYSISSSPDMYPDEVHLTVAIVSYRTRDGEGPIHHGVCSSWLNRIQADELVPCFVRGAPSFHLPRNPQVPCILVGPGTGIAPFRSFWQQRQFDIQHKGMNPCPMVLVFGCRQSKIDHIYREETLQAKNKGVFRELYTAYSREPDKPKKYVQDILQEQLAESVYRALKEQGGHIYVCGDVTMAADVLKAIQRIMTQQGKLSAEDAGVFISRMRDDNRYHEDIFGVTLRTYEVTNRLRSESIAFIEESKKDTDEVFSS
# Nitric oxide sythases; iNOS & nNOS (Homo sapiens), sequence (P35228 whole entry, looked up, canonical isoform): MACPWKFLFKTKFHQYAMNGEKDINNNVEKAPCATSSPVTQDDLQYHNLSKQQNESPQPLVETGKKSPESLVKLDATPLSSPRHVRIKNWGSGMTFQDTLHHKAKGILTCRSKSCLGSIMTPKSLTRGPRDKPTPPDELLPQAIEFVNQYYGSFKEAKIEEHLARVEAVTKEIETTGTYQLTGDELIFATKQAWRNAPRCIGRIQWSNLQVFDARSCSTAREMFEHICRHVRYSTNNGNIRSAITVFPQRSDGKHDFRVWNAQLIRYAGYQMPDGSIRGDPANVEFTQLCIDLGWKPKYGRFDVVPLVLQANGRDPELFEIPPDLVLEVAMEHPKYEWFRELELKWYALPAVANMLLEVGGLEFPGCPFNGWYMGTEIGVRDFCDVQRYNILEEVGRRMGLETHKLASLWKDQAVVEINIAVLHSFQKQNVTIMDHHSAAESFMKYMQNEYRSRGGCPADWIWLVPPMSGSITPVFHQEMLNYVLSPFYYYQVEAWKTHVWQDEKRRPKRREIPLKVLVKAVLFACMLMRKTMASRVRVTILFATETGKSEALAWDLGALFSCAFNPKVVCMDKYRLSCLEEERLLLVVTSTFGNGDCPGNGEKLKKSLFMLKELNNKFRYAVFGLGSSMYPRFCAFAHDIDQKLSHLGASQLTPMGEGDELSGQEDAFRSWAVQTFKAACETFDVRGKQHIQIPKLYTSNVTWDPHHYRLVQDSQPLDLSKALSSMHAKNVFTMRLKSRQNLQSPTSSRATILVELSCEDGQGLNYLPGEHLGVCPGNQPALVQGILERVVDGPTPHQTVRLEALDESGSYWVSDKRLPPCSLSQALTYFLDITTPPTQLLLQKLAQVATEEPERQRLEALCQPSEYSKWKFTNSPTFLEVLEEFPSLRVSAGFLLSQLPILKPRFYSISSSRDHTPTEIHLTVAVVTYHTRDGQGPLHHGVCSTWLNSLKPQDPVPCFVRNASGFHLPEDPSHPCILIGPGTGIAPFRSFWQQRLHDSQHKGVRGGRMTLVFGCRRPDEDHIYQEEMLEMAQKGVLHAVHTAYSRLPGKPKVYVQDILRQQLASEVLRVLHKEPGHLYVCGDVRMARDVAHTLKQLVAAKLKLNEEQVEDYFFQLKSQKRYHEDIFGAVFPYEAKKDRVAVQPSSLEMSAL
# Nitric oxide synthase 3 = target: T1, Nitric oxide synthase 3 (Bos taurus, UniProt P29473); test: Inhibition of endothelial isoform of nitric oxide synthase
# T1 sequence (P29473 whole entry): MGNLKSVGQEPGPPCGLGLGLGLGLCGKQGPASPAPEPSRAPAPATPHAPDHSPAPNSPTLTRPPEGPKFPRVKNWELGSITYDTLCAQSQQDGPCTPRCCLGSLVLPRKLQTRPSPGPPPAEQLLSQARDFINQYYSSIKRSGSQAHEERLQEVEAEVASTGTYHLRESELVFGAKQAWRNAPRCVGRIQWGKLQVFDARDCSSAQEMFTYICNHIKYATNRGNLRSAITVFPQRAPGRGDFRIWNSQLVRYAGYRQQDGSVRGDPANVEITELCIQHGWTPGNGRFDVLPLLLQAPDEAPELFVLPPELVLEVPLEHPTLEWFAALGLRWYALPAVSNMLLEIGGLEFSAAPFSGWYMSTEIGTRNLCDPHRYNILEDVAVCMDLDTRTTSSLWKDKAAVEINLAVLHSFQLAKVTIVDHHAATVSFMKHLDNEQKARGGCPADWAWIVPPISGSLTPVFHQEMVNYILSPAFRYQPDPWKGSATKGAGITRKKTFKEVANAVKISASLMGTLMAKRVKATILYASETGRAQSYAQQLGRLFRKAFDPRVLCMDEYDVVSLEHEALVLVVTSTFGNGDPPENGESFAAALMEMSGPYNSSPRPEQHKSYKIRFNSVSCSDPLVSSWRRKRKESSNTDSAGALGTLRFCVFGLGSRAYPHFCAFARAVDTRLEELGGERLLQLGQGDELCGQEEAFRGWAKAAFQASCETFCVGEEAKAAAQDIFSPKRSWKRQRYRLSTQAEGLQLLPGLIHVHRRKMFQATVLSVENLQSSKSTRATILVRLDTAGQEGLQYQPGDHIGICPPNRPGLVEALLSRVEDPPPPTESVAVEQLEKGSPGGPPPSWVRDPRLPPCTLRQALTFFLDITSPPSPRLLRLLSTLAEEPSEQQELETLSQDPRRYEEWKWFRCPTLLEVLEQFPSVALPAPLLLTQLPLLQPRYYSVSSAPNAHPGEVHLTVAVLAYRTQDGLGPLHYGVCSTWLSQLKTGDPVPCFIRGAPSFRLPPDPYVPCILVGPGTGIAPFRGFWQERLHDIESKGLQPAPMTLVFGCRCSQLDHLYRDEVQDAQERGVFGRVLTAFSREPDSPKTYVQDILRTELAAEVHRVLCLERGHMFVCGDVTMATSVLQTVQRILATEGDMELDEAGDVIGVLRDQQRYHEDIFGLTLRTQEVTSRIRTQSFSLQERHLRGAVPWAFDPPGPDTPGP
# Outline: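 eNOS expressed in E. coli, purified and supplemented with L-arginine and BH4 (235 nmol NO/mg/min at 25 °C). NO formation was followed by oxyhemoglobin capture (80 µM) under initial rates in 50 mM Hepes pH 7.5 with 3-25 µM L-arginine, 100 µM DTT, 10 µM CaCl2, 1 µg/mL calmodulin, 5 µM BH4 and 100 µM NADPH. Ki came from Dixon plots with varied substrate and inhibitor.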
# [4] = target: T2, Nitric oxide synthase, inducible (Mus musculus, UniProt P29477); test: Inhibition of inducible Nitric Oxide Synthase
# T2 sequence (P29477 whole entry): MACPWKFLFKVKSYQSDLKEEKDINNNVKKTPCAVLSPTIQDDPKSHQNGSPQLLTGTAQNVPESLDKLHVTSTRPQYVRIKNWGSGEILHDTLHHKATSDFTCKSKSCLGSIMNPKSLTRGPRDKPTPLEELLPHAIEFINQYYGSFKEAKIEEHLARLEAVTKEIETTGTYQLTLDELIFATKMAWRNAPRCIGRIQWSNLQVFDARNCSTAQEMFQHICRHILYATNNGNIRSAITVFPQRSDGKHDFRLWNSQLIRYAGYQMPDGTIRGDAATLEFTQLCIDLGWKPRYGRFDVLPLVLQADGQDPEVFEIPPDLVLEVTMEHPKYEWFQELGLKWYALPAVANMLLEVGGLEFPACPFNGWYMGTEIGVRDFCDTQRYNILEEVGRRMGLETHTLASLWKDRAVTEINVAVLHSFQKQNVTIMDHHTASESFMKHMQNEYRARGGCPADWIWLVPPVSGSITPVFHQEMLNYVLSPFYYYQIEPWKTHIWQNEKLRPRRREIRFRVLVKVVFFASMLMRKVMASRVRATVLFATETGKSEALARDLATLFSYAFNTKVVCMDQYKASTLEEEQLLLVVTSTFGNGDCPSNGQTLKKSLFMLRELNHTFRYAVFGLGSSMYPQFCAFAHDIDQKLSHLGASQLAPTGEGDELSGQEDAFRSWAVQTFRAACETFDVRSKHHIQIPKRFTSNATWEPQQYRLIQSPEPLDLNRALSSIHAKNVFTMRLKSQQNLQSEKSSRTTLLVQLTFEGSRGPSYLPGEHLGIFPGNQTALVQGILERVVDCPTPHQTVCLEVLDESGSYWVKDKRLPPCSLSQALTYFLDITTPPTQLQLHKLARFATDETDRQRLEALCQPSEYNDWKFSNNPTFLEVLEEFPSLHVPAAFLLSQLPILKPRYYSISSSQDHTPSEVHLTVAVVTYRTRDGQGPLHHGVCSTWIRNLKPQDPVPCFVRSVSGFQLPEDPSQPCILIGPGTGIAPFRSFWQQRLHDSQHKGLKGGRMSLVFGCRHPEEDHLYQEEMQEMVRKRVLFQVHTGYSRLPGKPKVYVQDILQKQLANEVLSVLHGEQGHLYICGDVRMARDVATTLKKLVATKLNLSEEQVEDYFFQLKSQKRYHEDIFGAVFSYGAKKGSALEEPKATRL
# Outline: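 Purified murine macrophage iNOS expressed in recombinant E. coli (500 nmol NO/mg/min at 30 °C). Initial-rate hemoglobin capture assay in 100 mM Hepes pH 7.5 with 10-60 µM L-arginine, 100 µM DTT, 100 µM NADPH, 6.5 µM BH4 and 3 µM oxyhemoglobin, without added calcium/calmodulin. Ki taken from Dixon plots across varied L-arginine and inhibitor concentrations.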
smiles,measurement,setting,value
N/C(=N\CCC[C@H](N)C(=O)N[C@@H](Cc1ccccc1)C(=O)OCc1ccccc1)N[N+](=O)[O-],Selectivity,[1],2.3
same,Selectivity,[2],6.9
same,Selectivity,[3],0.33
same,pKi,Nitric oxide synthase 3,3.90
same,pKi,[4],4.74
COC(=O)[C@H](CCC/N=C(\N)N[N+](=O)[O-])NC(=O)[C@@H](N)Cc1ccccc1,Selectivity,[1],3.6
same,Selectivity,[2],6.6
same,Selectivity,[3],0.55
same,pKi,Nitric oxide synthase 3,2.87
same,pKi,[4],3.69
COC(=O)[C@@H](Cc1ccccc1)NC(=O)[C@@H](N)CCC/N=C(\N)N[N+](=O)[O-],Selectivity,[1],5.7
same,Selectivity,[2],5.3
same,Selectivity,[3],1.1
same,pKi,Nitric oxide synthase 3,3.28
same,pKi,[4],4.00
N=C(NCCC[C@H](NC(=O)[C@@H](N)Cc1ccccc1)C(=O)O)N[N+](=O)[O-] (H-Phe-[Arg(NO2)]-OH),pKi,Nitric oxide synthase 3,3.31
same,pKi,[4],4.03
COC(=O)[C@@H](Cc1ccccc1)NC(=O)[C@H](N)CCC/N=C(\N)N[N+](=O)[O-],Selectivity,[1],2.5
same,Selectivity,[2],0.058
same,Selectivity,[3],43.3
N/C(=N\CCC[C@@H](NC(=O)[C@H](N)Cc1ccccc1)C(=O)O)N[N+](=O)[O-] (H-[dF]-[dArg(NO2)]-OH),Selectivity,[1],5.3
same,Selectivity,[2],0.0066
same,Selectivity,[3],800
same,pKi,Nitric oxide synthase 3,4.05
same,pKi,[4],1.87
COC(=O)[C@@H](CCCNC(=N)N[N+](=O)[O-])NC(=O)[C@H](N)Cc1ccccc1 [listing 1 of 2 here],pKi,Nitric oxide synthase 3,2.07
same,pKi,[4],2.92
N/C(=N\CCC[C@H](N)C(=O)N[C@@H](Cc1ccccc1)C(=O)O)N[N+](=O)[O-],Selectivity,[1],21.9
same,Selectivity,[2],2.5
same,Selectivity,[3],8.9
same,pKi,Nitric oxide synthase 3,3.40
same,pKi,[4],3.80
COC(=O)[C@H](Cc1ccccc1)NC(=O)[C@@H](N)CCC/N=C(\N)N[N+](=O)[O-],pKi,Nitric oxide synthase 3,3.40
same,pKi,[4],4.35
N/C(=N\CCC[C@H](NC(=O)[C@@H](N)Cc1ccccc1)C(=O)O)N[N+](=O)[O-] (H-Phe-[Arg(NO2)]-OH),Selectivity,[1],3.5
same,Selectivity,[2],5.3
same,Selectivity,[3],0.66
COC(=O)[C@@H](CCCNC(=N)N[N+](=O)[O-])NC(=O)[C@H](N)Cc1ccccc1 [listing 2 of 2 here],pKi,Nitric oxide synthase 3,5.30
same,pKi,[4],2.44
COC(=O)[C@@H](Cc1ccccc1)NC(=O)[C@H](N)CCCNC(=N)N[N+](=O)[O-],pKi,Nitric oxide synthase 3,3.43
same,pKi,[4],2.19
N/C(=N\CCC[C@H](NC(=O)[C@@H](N)Cc1ccccc1)C(=O)OCc1ccccc1)N[N+](=O)[O-] (H-Phe-[Arg(NO2)]-OBn),Selectivity,[1],2.3
same,Selectivity,[2],5.6
same,Selectivity,[3],0.41
same,pKi,Nitric oxide synthase 3,3.60
same,pKi,[4],4.35
COC(=O)[C@@H](CCC/N=C(\N)N[N+](=O)[O-])NC(=O)[C@@H](N)Cc1ccccc1,Selectivity,[1],1.7
same,Selectivity,[2],0.02
same,Selectivity,[3],83.3
same,pKi,Nitric oxide synthase 3,3.82
same,pKi,[4],2.12
